ChEMBL document CHEMBL2057114, “Non-nucleoside inhibitors of the measles virus RNA-dependent RNA polymerase: synthesis, structure-activity relationships, and pharmacokinetics” (J Med Chem, 2012)
≈ marks a conversion by molar mass, not a printed value.

Assays:
Measles morbillivirus [1] = assay: Antiviral activity against Measles virus Alaska infected african green monkey Vero cells expressing human SLAM assessed as decrease in virus-induced cytopathic effect; assay type: functional, organism-based
[2] = Solubility of the compound at pH 7.4 by nephelometric analysis; assay type: physicochemical; details: buffer
Procedure, shortened: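 Aqueous solubility was measured by nephelometry in buffer at pH 7.4.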

Vero = assay: Cytotoxicity against african green monkey Vero cells after 24 hrs by MTT assay; assay type: cell-based; details: chlorocebus sabaeus
Measles morbillivirus [3] = assay: Antiviral activity against Measles virus Alaska infected african green monkey Vero cells expressing human SLAM assessed as decrease in viral titer at EC50 of cytopathic inhibition; assay type: functional, organism-based
[4] = Cmax in Sprague-Dawley rat at 10 mg/kg, po; assay type: ADME, organism-based; set-up: dose 10 mg/kg, route oral; details: in vivo
Procedure, shortened: (§1)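 Oral gavage at 10 and 50 mg/kg to Sprague-Dawley rats, given as a suspension in PEG200/0.5% methylcellulose (10/90), n = 4 per group. Plasma concentration was followed over time, and PK parameters were estimated by non-compartmental analysis.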

[5] = AUC (0 to infinity) in Sprague-Dawley rat at 50 mg/kg, po; assay type: ADME, organism-based; set-up: time infinity, dose 50 mg/kg, route oral; details: plasma; procedure, shortened: as §1
Rattus norvegicus [6] = assay: Ratio of Cmax for ERDRP-00519 to Cmax for AS-136a in Sprague-Dawley rat at 10 to 50 mg/kg; assay type: ADME, organism-based; set-up: dose 10-50 mg/kg; details: in vivo
[7] = Tmax in Sprague-Dawley rat at 10 mg/kg, po; assay type: ADME, organism-based; set-up: dose 10 mg/kg, route oral; details: in vivo; procedure, shortened: as §1
Measles morbillivirus [8] = assay: Inhibition of Measles virus RdRp expressed in baby hamster BSR-T7/5 cells by firefly luciferase mini replicon assay; assay type: cell-based
Procedure, shortened: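 BSR-T7/5 cells were transfected with plasmids encoding MeV L, N and P plus a firefly luciferase minigenome reporter, then incubated with a range of inhibitor concentrations or vehicle. Luciferase activity in cell lysates was read 36 h post-transfection relative to vehicle, and dose-response curves were built; three experiments.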

Caco-2 = assay: Efflux ratio of permeability in human Caco2 cells; assay type: ADME, cell-based
Procedure, shortened: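 Caco-2 bidirectional permeability assay, with efflux ratio calculated from the two transport directions.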

[9] = Metabolic stability of the compound in human liver S9 fractions assessed as compound remaining after 1 hr; assay type: ADME, subcellular, S9 fraction; details: read-out: Stability
Procedure, shortened: (§2)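 Compound incubated one hour in liver S9 fraction, with the percentage of parent compound remaining as the readout.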

[10] = Cmax in Sprague-Dawley rat at 50 mg/kg, po; assay type: ADME, organism-based; set-up: dose 50 mg/kg, route oral; details: in vivo; procedure, shortened: as §1
[11] = Half life in Sprague-Dawley rat at 10 mg/kg, po; assay type: ADME, organism-based; set-up: dose 10 mg/kg, route oral; details: in vivo; procedure, shortened: as §1
[12] = AUC (0 to t) in Sprague-Dawley rat at 10 mg/kg, po; assay type: ADME, organism-based; set-up: dose 10 mg/kg, route oral; details: plasma; procedure, shortened: as §1
Rattus norvegicus [13] = assay: Oral bioavailability in Sprague-Dawley rat at 10 mg/kg; assay type: ADME, organism-based; details: in vivo
Procedure, shortened: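 Rats were dosed 2 mg/kg i.v. and 10 mg/kg p.o., and oral bioavailability F was derived by comparing the two routes.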

[14] = Half life in Sprague-Dawley rat at 50 mg/kg, po; assay type: ADME, organism-based; set-up: dose 50 mg/kg, route oral; details: in vivo; procedure, shortened: as §1
[15] = Tmax in Sprague-Dawley rat at 50 mg/kg, po; assay type: ADME, organism-based; set-up: dose 50 mg/kg, route oral; details: in vivo; procedure, shortened: as §1
Rattus norvegicus [16] = assay: Ratio of AUC for ERDRP-00519 to AUC for AS-136a in Sprague-Dawley rat at 10 to 50 mg/kg; assay type: ADME, organism-based; set-up: dose 10-50 mg/kg; details: in vivo
[17] = AUC (0 to infinity) in Sprague-Dawley rat at 10 mg/kg, po; assay type: ADME, organism-based; set-up: time infinity, dose 10 mg/kg, route oral; details: plasma; procedure, shortened: as §1
[18] = AUC (0 to t) in Sprague-Dawley rat at 50 mg/kg, po; assay type: ADME, organism-based; set-up: dose 50 mg/kg, route oral; details: plasma; procedure, shortened: as §1
[19] = Metabolic stability of the compound in mouse liver S9 fractions assessed as compound remaining after 1 hr; assay type: ADME, subcellular, S9 fraction; details: read-out: Stability; procedure, shortened: as §2

| Structure (SMILES) | EC50 (Measles morbillivirus [1]) | solubility kinetic [2] | further results |
| --- | --- | --- | --- |
| Cn1nc(C(F)(F)F)cc1C(=O)Nc1ccc(S(=O)(=O)N2CCCCC2CCN2CCOCC2)cc1 (configuration not stated) | 4.6 µM | 55 µg/mL (≈ 104 µM) |  |
| CC(=O)Oc1ccccc1S(=O)(=O)c1ccc(NC(=O)c2cc(C(F)(F)F)nn2C)cc1 | 4.5 µM |  |  |
| CC(=O)NCC1CCCCN1S(=O)(=O)c1ccc(NC(=O)c2cc(C(F)(F)F)nn2C)cc1 (configuration not stated) | 14 µM |  |  |
| C=Cc1ccccc1S(=O)(=O)c1ccc(NC(=O)c2cc(C(F)(F)F)nn2C)cc1 | > 50 µM |  |  |
| COCOCC1CCN(S(=O)(=O)c2ccc(NC(=O)c3cc(C(F)(F)F)nn3C)cc2)CC1 | 16 µM |  |  |
| CN(C)CC1CCCCN1S(=O)(=O)c1ccc(NC(=O)c2cc(C(F)(F)F)nn2C)cc1 (configuration not stated) | > 150 µM |  |  |
| Cn1nc(C(F)(F)F)cc1C(=O)Nc1ccc(S(=O)(=O)N2CCCC[C@H]2CCN2CCOCC2)cc1 | 2.5 µM | 60 µg/mL (≈ 113 µM) | Cmax [4]: 195 ng/mL; AUC(0-inf) [5]: 7860 ng·h/mL; Ratio (Rattus norvegicus [6]): 10; Tmax [7]: 1.1 h; EC50 (Measles morbillivirus [3]): 0.06 µM; inhibition (Measles morbillivirus [8]): Dose-dependent effect; Ratio (Caco-2): 2.6; remaining at 1 h [9]: 24%; Cmax [10]: 823 ng/mL; half-life [11]: 2.2 h; AUC(0-t) [12]: 683 ng·h/mL; F (Rattus norvegicus [13]): 39%; half-life [14]: 6.5 h; Tmax [15]: 1.5 h; Ratio (Rattus norvegicus [16]): 10; AUC(0-inf) [17]: 818 ng·h/mL; CC50 (Vero): > 75 µM; AUC(0-t) [18]: 3520 ng·h/mL |
| CCOC(=O)CCC1CCCCN1S(=O)(=O)c1ccc(NC(=O)c2cc(C(F)(F)F)nn2C)cc1 (configuration not stated) | 6.7 µM |  |  |
| Cn1nc(C(F)(F)F)cc1C(=O)Nc1ccc(S(=O)(=O)N2CCCCC2/C=C/CO)cc1 (configuration not stated) | 3.7 µM |  |  |
| Cn1nc(C(F)(F)F)cc1C(=O)Nc1ccc(S(=O)(=O)N2CCCCC2CN)cc1 (configuration not stated) | 55 µM |  |  |
| Cn1nc(C(F)(F)F)cc1C(=O)Nc1ccc(S(=O)(=O)N2CCCCC2COCCO)cc1 (configuration not stated) | 8.3 µM |  |  |
| Cn1nc(C(F)(F)F)cc1C(=O)Nc1ccc(S(=O)(=O)N2CCCCC2CN2CCOCC2)cc1 (configuration not stated) | 9.3 µM |  |  |
| Cn1nc(C(F)(F)F)cc1C(=O)Nc1ccc(S(=O)(=O)N2CCCC[C@@H]2CCO)cc1 | 8.3 µM |  |  |
| COCOCC1CCCN(S(=O)(=O)c2ccc(NC(=O)c3cc(C(F)(F)F)nn3C)cc2)C1 (configuration not stated) | 3.8 µM |  |  |
| CCOC(=O)/C=C/C1CCCCN1S(=O)(=O)c1ccc(NC(=O)c2cc(C(F)(F)F)nn2C)cc1 (configuration not stated) | 6.8 µM |  |  |
| CCOC(=O)COCC1CCCCN1S(=O)(=O)c1ccc(NC(=O)c2cc(C(F)(F)F)nn2C)cc1 (configuration not stated) | 25 µM |  |  |
| Cn1nc(C(F)(F)F)cc1C(=O)Nc1ccc(S(=O)(=O)c2ccccc2O)cc1 | 4.5 µM | 67 µg/mL (≈ 158 µM) |  |
| Cn1nc(C(F)(F)F)cc1C(=O)Nc1ccc(S(=O)(=O)c2ccccc2CN2CCOCC2)cc1 | > 75 µM |  |  |

Second part, led by results:

| EC50 (Measles morbillivirus [1]) | solubility kinetic [2] | Structure (SMILES) | further results |
| --- | --- | --- | --- |
| 3.1 µM | < 15 µg/mL | COc1ccccc1S(=O)(=O)c1ccc(NC(=O)c2cc(C(F)(F)F)nn2C)cc1 | CC50 (Vero): > 75 µM |
| 3.1 µM |  | Cn1nc(C(F)(F)F)cc1C(=O)Nc1ccc(S(=O)(=O)N2CCCC[C@H]2CCO)cc1 |  |
| 2.8 µM | 22 µg/mL (≈ 53.7 µM) | Cn1nc(C(F)(F)F)cc1C(=O)Nc1ccc(S(=O)(=O)c2ccccc2)cc1 | EC50 (Measles morbillivirus [3]): 0.09 µM; CC50 (Vero): > 75 µM |
| 2.8 µM | 61 µg/mL (≈ 137 µM) | Cn1nc(C(F)(F)F)cc1C(=O)Nc1ccc(S(=O)(=O)N2CCCCC2CO)cc1 (configuration not stated) | CC50 (Vero): > 75 µM |
| 1.5 µM |  | Cn1nc(C(F)(F)F)cc1C(=O)Nc1ccc(S(=O)(=O)N2CCCCC2CN=[N+]=[N-])cc1 (configuration not stated) |  |
| 2.7 µM |  | Cn1nc(C(F)(F)F)cc1C(=O)Nc1ccc(S(=O)(=O)N2CCCCC2CCCO)cc1 (configuration not stated) |  |
| 2 µM | < 15 µg/mL | Cn1nc(C(F)(F)F)cc1C(=O)Nc1ccc(S(=O)(=O)N2CCCCC2)cc1 | inhibition (Measles morbillivirus [8]): Dose-dependent effect; Ratio (Caco-2): 1.1; remaining at 1 h [9]: 69%; CC50 (Vero): > 75 µM; remaining at 1 h [19]: 79% |
| 3.5 µM | 46 µg/mL (≈ 105 µM) | Cn1nc(C(F)(F)F)cc1C(=O)Nc1ccc(S(=O)(=O)c2ccccc2CO)cc1 | CC50 (Vero): > 75 µM |
| 1.5 µM |  | COCOCC1CCCCN1S(=O)(=O)c1ccc(NC(=O)c2cc(C(F)(F)F)nn2C)cc1 (configuration not stated) |  |
| 2.7 µM | 62 µg/mL (≈ 135 µM) | Cn1nc(C(F)(F)F)cc1C(=O)Nc1ccc(S(=O)(=O)N2CCCCC2CCO)cc1 (configuration not stated) | EC50 (Measles morbillivirus [3]): 0.1 µM; CC50 (Vero): > 75 µM |
